The source of these data is ChEMBL document CHEMBL1155299, “Design, syntheses, and evaluation of Taspase1 inhibitors” (Bioorg Med Chem Lett, 2009).

Each structure is given as a SMILES string. Active and inactive are the calls of the source. No cut-off for these calls is given here. Peptide text beside a SMILES is read from it. Bounds are passed on as bounds.

In assay [1] the target is T1, Threonine aspartase 1 (Homo sapiens) (UniProt Q9H6P5).
T1 sequence (whole entry): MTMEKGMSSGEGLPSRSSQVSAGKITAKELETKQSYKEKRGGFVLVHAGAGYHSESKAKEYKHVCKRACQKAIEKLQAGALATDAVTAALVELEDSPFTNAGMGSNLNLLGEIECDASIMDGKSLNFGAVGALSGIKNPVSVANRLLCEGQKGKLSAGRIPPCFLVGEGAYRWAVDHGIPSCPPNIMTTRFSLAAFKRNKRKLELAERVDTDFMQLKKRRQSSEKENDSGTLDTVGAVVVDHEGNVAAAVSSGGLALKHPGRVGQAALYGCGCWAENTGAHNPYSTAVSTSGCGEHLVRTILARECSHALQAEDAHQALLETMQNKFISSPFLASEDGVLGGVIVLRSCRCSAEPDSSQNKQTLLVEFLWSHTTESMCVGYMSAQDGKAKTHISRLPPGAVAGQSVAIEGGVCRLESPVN
Description: Inhibition of recombinant Taspase 1 assessed as loss of processing and accumulation of full length p45 fragment by radiographic in vitro cleavage assay added 30 mins before translated p45MLL. Put shortly: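 Substrate was a p45MLL fragment (residues 2,500–2,800) with the CS1 site mutated to block cleavage there. It was made by in vitro translation as 35S-labelled protein, exposed to Taspase1, and cleavage was followed by radiography.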

Another assay has as its target T2, Threonine aspartase 1 (Homo sapiens, UniProt Q9H6P5).
T2 sequence (Q9H6P5 whole entry): T1 sequence (whole entry)
The experiment in a line: Inhibition of recombinant Taspase 1 assessed as accumulation of emitted fluorescence by FRET assay.

Assay [2] has as its target T1, Threonine aspartase 1 (Homo sapiens). Description: Inhibition of recombinant Taspase 1 assessed as accumulation of emitted fluorescence at 100 uM by FRET assay.

On to `CC[C@H](C)[C@H](NC(C)=O)C(=O)N[C@@H](CO)C(=O)N[C@@H](CCC(N)=O)C(=O)N[C@@H](CC(C)C)C(=O)N[C@@H](CC(=O)C1(C)CO1)C(=O)O` (some centres undefined) (HELM PEPTIDE1{[ac].I.S.Q.L.[CC1(C(=O)C[C@H](N[*:1])C(=O)O)CO1]}$$$$V2.0), for which the outcome in assay [1] was Active.
As to `CC[C@H](C)[C@H](NC(C)=O)C(=O)N[C@@H](CO)C(=O)N[C@@H](CCC(N)=O)C(=O)N[C@@H](CC(C)C)C(=O)N[C@@H](C/C=C/C(C)=O)C(=O)O` (HELM PEPTIDE1{[ac].I.S.Q.L.[CC(=O)/C=C/C[C@H](N[*:1])C(=O)O]}$$$$V2.0), in assay [1], the result was Active. Moreover, the IC50 at Threonine aspartase 1 was 63.4 µM.
As to `CC[C@H](C)[C@H](NC(C)=O)C(=O)N[C@@H](CO)C(=O)N[C@@H](CCC(N)=O)C(=O)N[C@@H](CC(C)C)C(=O)N[C@@H](C/C=C/S(C)(=O)=O)C(=O)O` (HELM PEPTIDE1{[ac].I.S.Q.L.[CS(=O)(=O)/C=C/C[C@H](N[*:1])C(=O)O]}$$$$V2.0), the result in assay [1] was Active. Moreover, the IC50 at Threonine aspartase 1 is more than 100 µM.
`CC[C@H](C)[C@H](NC(C)=O)C(=O)N[C@@H](CO)C(=O)N[C@@H](CCC(N)=O)C(=O)N[C@@H](CC(C)C)C(=O)N[C@H](/C=C/S(C)(=O)=O)CC(=O)O` (HELM PEPTIDE1{[ac].I.S.Q.L.[CS(=O)(=O)/C=C/[C@H](CC(=O)O)N[*:1]]}$$$$V2.0): in assay [1], the result was Active.
With `CCCC[C@H](NC(=O)[C@H](CC(C)C)NC(=O)[C@H](CCC(N)=O)NC(=O)[C@H](CO)NC(=O)[C@@H](NC(C)=O)[C@@H](C)CC)C(=O)O` (HELM PEPTIDE1{[ac].I.S.Q.L.[Nle]}$$$$V2.0), the result in assay [2] was inactive.
The same measure, in the same setting: the same measure for `CC[C@H](C)[C@H](NC(C)=O)C(=O)N[C@@H](CO)C(=O)N[C@@H](CCC(N)=O)C(=O)N[C@@H](CC(C)C)C(=O)NC1CB(O)OC1=O` (some centres undefined) (HELM PEPTIDE1{[ac].I.S.Q.L.[O=C1OB(O)CC1N[*:1]]}$$$$V2.0): “inactive”; for `CCCC[C@H](NC(=O)[C@H](CC(C)C)NC(=O)[C@H](CCC(N)=O)NC(C)=O)C(=O)O` (HELM PEPTIDE1{[ac].Q.L.[Nle]}$$$$V2.0): “inactive”.
